In ChEMBL document CHEMBL2062525, “Substituted 3-(5-imidazo[2,1-b]thiazolylmethylene)-2-indolinones and analogues: synthesis, cytotoxic activity, and study of the mechanism of action” (J Med Chem, 2012):
pIC50: −log10 of the molar value. Calls of active or inactive are those of the source.

Tests used:
[1] = Cytotoxicity against human leukemia cells after 48 hrs; type: functional; details: Leukemia cell
How it was run: (§1)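 NCI 60-cell panel (subpanels include leukemia and prostate). […] Percent growth relative to untreated control; some repeats averaged over two experiments.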

[2] = test system: NSCLC; test: Cytotoxicity against human NSCLC cells after 48 hrs; type: functional
How it was run: (§2)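 NCI 60-cell panel subpanel lines; compounds first screened at a single 10−5 M, then those passing threshold tested in five-concentration assay over 10−9 to 10−4 M (some to 10−3 M), 48 h exposure. Growth relative to untreated control measured as cell protein; GI50, TGI and LC50 derived; some values are means of two experiments.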

[3] = Cytotoxicity against human COLON cells after 48 hrs; type: functional; how it was run: as §2
[4] = Cytotoxicity against human CNS cancer cells after 48 hrs; type: functional; details: Cancer cell lines; how it was run: as §2
[5] = Cytotoxicity against human melanoma cells after 48 hrs; type: functional; details: Melanoma cell; for CC50: read-out: LC50 (the source's name); how it was run: as §2
[6] = Cytotoxicity against human ovarian cancer cells after 48 hrs; type: functional; details: Cancer cell lines; how it was run: as §2
[7] = Cytotoxicity against human renal cancer cells after 48 hrs; type: functional; details: Cancer cell lines; for CC50: read-out: LC50 (the source's name); how it was run: as §2
[8] = Cytotoxicity against human prostate cancer cells after 48 hrs; type: functional; details: Cancer cell lines; how it was run: as §1
[9] = Cytotoxicity against human breast cancer cells after 48 hrs; type: functional; details: Cancer cell lines; how it was run: as §2
[10] = Inhibition of bovine brain tubulin assembly after 20 mins; set-up: species or system Bos taurus
[11] = species on record: Bos taurus; test: Displacement of [3H]colchicine from bovine brain tubulin at 5 uM after 10 mins
[12] = test system: HT-29; test: Cell cycle arrest in human HT-29 cells assessed as increase of cell population at G2/M phase at 100 nM after 24 hrs by flow cytometry; type: functional, cell-based
How it was run: (§3)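 HT-29 cells in RPMI 1640 with 10% FBS, 2 mM L-glutamine, 37 °C, 5% CO2; treated 24 h, DMSO 0.01% in medium. Fixed in 70% ethanol at −20 °C ≥12 h, RNase A (10 μg/mL) 30 min at 37 °C, DNA stained with PI (50 μg/mL), flow cytometry; one experiment representative of three.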

[13] = test system: HT-29; test: Induction of cell cycle arrest in human HT-29 cells assessed as increase in p21 expression after 24 hrs by immunofluorescence confocal microscopy; type: functional, cell-based
How it was run: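 On coverslips, HT-29 cells were treated 24 h, fixed with 3% paraformaldehyde, permeabilized with 70% ice-cold ethanol, stained with anti-p21 then FITC secondary (1 h, room temperature each), nuclei counterstained with PI; confocal microscopy; representative of three experiments.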

[14] = test system: HT-29; test: Induction of apoptosis in human HT-29 cells at 100 nM after 24 hrs by trypan blue exclusion assay; type: functional, cell-based
How it was run: (§4)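 HT-29 cells plated at 2×10^4 cells/cm2, treated 24 h in triplicate (DMSO 0.01%; DMSO-only controls); viable cells counted by trypan blue exclusion; mean ± s.e.m. of three determinations.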

[15] = test system: HT-29; test: Induction of apoptosis in human HT-29 cells assessed as chromatin condensation by propidium iodide staining method; type: functional, cell-based
How it was run: (§5)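 HT-29 cells on glass coverslips (1×10^4 cells/cm2), treated 24 h; fixed in 3% paraformaldehyde, ethanol-permeabilized; nuclei stained with PI and viewed by laser scanning confocal microscopy for chromatin condensation and nuclear fragmentation; representative of three experiments.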

[16] = test system: HT-29; test: Induction of apoptosis in human HT-29 cells assessed as nuclear fragmentation by propidium iodide staining method; type: functional, cell-based; how it was run: as §5
[17] = test system: HT-29; test: Induction of apoptosis in human HT-29 cells assessed as increase in caspase activity at 500 nM after 48 hrs by fluorometry; type: functional, cell-based
How it was run: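 Cells exposed 48 h to 500 nM; DEVD-cleaving caspase (DEVDase) activity measured fluorometrically in cell extracts; mean ± s.e.m. of four determinations.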

[18] = test system: HT-29; test: Induction of apoptosis in human HT-29 cells assessed as increase in early apoptotic cells after 24 hrs by annexin-V-FLUOS and propidium iodide staining based flow cytometry (reference value: 3.9%); type: functional
[19] = test system: HeLa; test: Inhibition of Akt phosphorylation at ser473 in human HeLa cells at 1 uM after 3 hrs by Western blotting analysis; type: cell-based
How it was run: (§6)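 HeLa cells in RPMI 1640 with 10% FBS, treated 3 h at 1 μM. Lysates centrifuged 15,000 × g 15 min; 80 μg protein per lane by SDS-PAGE, nitrocellulose transfer, phospho-specific and total primary antibodies, peroxidase anti-rabbit secondary, ECL chemiluminescence.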

[20] = biological target: Serine/threonine-protein kinase mTOR (Homo sapiens) (UniProt P42345); test: Inhibition of mTOR phosphorylation at ser2448 in human HeLa cells at 1 uM after 3 hrs by Western blotting analysis; type: cell-based; how it was run: as §6
[21] = biological target: Mitogen-activated protein kinase; ERK1/ERK2 (Homo sapiens) (UniProt P27361+P28482); test: Inhibition of ERK1/2 phosphorylation at Thr202/Tyr204 in human HeLa cells at 1 uM after 3 hrs by Western blotting analysis; type: cell-based; how it was run: as §6
Mitogen-activated protein kinase; ERK1/ERK2 (Homo sapiens), sequence (P27361 whole entry, looked up): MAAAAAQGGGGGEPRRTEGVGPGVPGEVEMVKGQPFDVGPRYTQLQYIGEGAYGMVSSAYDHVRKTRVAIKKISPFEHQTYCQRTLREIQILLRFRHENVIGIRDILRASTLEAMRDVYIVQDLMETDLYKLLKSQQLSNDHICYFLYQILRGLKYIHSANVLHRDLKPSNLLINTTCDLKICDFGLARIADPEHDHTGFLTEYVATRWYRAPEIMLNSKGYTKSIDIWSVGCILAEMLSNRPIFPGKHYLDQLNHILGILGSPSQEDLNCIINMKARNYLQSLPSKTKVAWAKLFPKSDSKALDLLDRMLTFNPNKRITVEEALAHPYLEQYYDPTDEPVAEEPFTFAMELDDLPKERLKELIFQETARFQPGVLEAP
Mitogen-activated protein kinase; ERK1/ERK2 (Homo sapiens), sequence (P28482 whole entry, looked up): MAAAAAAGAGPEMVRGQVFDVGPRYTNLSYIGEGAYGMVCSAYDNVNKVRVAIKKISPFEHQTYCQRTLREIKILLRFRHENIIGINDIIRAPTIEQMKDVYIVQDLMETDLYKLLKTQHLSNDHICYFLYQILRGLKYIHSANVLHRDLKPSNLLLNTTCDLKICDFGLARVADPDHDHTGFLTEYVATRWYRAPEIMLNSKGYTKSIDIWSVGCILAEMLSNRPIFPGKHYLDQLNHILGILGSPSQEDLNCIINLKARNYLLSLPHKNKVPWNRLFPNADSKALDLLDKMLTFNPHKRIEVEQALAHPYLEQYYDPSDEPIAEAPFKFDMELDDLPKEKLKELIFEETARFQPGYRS

[22] = biological target: c-Jun N-terminal kinase, JNK (Homo sapiens) (UniProt P45983+P53779+P45984); test: Inhibition of JNK phosphorylation at Thr183/Tyr185 in human HeLa cells at 1 uM after 3 hrs by Western blotting analysis; type: cell-based; how it was run: as §6
[23] = biological target: MAP kinase p38 (Homo sapiens) (UniProt O15264+Q15759+Q16539+P53778); test: Inhibition of p38 phosphorylation at Thr180/Tyr182 in human HeLa cells at 1 uM after 3 hrs by Western blotting analysis; type: cell-based; how it was run: as §6
[24] = biological target: AMP-activated protein kinase, AMPK (Homo sapiens) (UniProt P54646+O43741+P54619+Q9UGJ0+Q9Y478+Q13131+Q9UGI9); test: Inhibition of AMPK phosphorylation at Thr172 in human HeLa cells at 1 uM after 3 hrs by Western blotting analysis; type: cell-based; how it was run: as §6
[25] = test system: HT-29; test: Induction of apoptosis in human HT-29 cells assessed as loss of mitochondrial membrane potential after 24 hrs by DiOC6 staining based fluorescence assay; type: functional, cell-based
How it was run: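 Following 24 h treatment at 500 nM, HT-29 cells (1×10^6/mL) were stained with 4 nM DiOC6 for 40 min at 37 °C in the dark, counterstained with PI 5 μg/mL to exclude dead cells; fluorescence by flow cytometry; representative of three to five experiments.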

[26] = test system: HT-29; test: Induction of apoptosis in human HT-29 cells assessed as increase in mitochondrial ROS production by dihydroethidium staining based flow cytometry; type: functional, cell-based
How it was run: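 ROS read-out: HT-29 cells treated 24 h with 500 nM, then loaded with 5 μM dihydroethidium for 30 min at 37 °C; superoxide-derived red fluorescence measured by flow cytometry with logarithmic amplification; representative of three to five experiments.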

[27] = test system: HT-29; test: Induction of apoptosis in human HT-29 cells assessed as increase in BAX level in mitochondria after 24 hrs by confocal laser microscopic analysis; type: functional, cell-based
How it was run: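 HT-29 cells treated 24 h with 500 nM; loaded with 150 nM MitoTracker Red CM-H2XRos for 10 min at 37 °C, then fixed, permeabilized, probed with anti-Bax plus FITC secondary (1 h each, room temperature). Confocal microscopy; colocalization with mitochondria seen as orange pixels.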

[28] = test system: HT-29; test: Induction of apoptosis in human HT-29 cells at 500 nM after 24 hrs by trypan blue exclusion assay; type: functional, cell-based; how it was run: as §4
[29] = test system: HT-29; test: Cell cycle arrest in human HT-29 cells assessed as increase of cell population at G2/M phase at 500 nM after 24 hrs by flow cytometry; type: functional, cell-based; how it was run: as §3

COc1ccc2c(c1)/C(=C\c1c(-c3ccccn3)nc3sccn13)C(=O)N2
GI50 [1]: 0.02 µM | GI50 [2]: 0.11 µM | LC50 [2]: 39.8 µM | TGI [2]: 6.46 µM | LC50 (concentration giving 50% net cell kill) [3]: 15.1 µM | TGI [3]: 1.35 µM | GI50 [4]: 0.03 µM | LC50 [4]: 34.7 µM | TGI [4]: 2.57 µM | GI50 [5]: 0.02 µM | TGI [5]: 6.76 µM | CC50 [5]: 38.9 µM | GI50 [6]: 0.04 µM | LC50 (concentration killing 50% of starting cells) [6]: 17 µM | TGI [6]: 2.19 µM | GI50 [7]: 0.07 µM | TGI [7]: 4.68 µM | CC50 [7]: 28.8 µM | GI50 [8]: 0.03 µM | TGI [8]: 3.98 µM | GI50 [9]: 0.04 µM | LC50 [9]: 46.8 µM | TGI [9]: 8.32 µM | pIC50 [10]: 5.04 | inhibition [11]: 36% | Activity [12]: Active | Activity [13]: Active | Activity [14]: Active | Activity [15]: Active | Activity [16]: Active | Activity [17]: Active | Activity [18]: 23% | inhibition [19]: Active | inhibition [20]: inactive | inhibition [21]: Active | inhibition [22]: Active | inhibition [23]: Active | inhibition [24]: Active

COc1ccc2c(c1)C(=Cc1c(OC)nc3sccn13)C(=O)N2 (mixture of isomers)
GI50 [1]: 0.02 µM | LC50 (concentration killing 50% of cells) [1]: 91.2 µM | TGI [1]: 4.57 µM | GI50 [2]: 0.16 µM | TGI [2]: 44.7 µM | LC50 (concentration giving 50% net cell kill) [3]: 66.1 µM | TGI [3]: 7.59 µM | GI50 [4]: 0.04 µM | TGI [4]: 15.5 µM | GI50 [5]: 0.04 µM | TGI [5]: 20.9 µM | CC50 [5]: 81.3 µM | GI50 [6]: 0.1 µM | TGI [6]: 12 µM | GI50 [7]: 0.14 µM | TGI [7]: 31.6 µM | GI50 [8]: 0.05 µM | TGI [8]: 40.7 µM | GI50 [9]: 0.17 µM | TGI [9]: 34.7 µM | pIC50 [10]: 5.54 | inhibition [11]: 62% | Activity [12]: Active | Activity [13]: Active | Activity [14]: Active | Activity [15]: Active | Activity [16]: Active | Activity [17]: Active | Activity [18]: 27% | inhibition [19]: Active | inhibition [20]: inactive | inhibition [21]: Active | inhibition [22]: Active | inhibition [23]: Active | inhibition [24]: Active

Cc1cn2c(/C=C3/C(=O)Nc4c3ccc3ccccc43)c(C)nc2s1
TGI [1]: 53.7 µM | GI50 [2]: 0.31 µM | LC50 [2]: 93.3 µM | TGI [2]: 28.2 µM | GI50 [3]: 0.11 µM | TGI [3]: 58.9 µM | GI50 [4]: 0.17 µM | LC50 [4]: 74.1 µM | TGI [4]: 5.37 µM | GI50 [5]: 0.14 µM | TGI [5]: 50.1 µM | GI50 [6]: 0.85 µM | LC50 (concentration killing 50% of starting cells) [6]: 74.1 µM | TGI [6]: 14.1 µM | GI50 [7]: 0.23 µM | TGI [7]: 12 µM | CC50 [7]: 70.8 µM | GI50 [8]: 0.21 µM | TGI [8]: 16.2 µM | GI50 [9]: 0.18 µM | LC50 [9]: 50.1 µM | TGI [9]: 5.62 µM | pIC50 [10]: 5.28 | inhibition [11]: 49% | Activity [13]: Active | Activity [14]: Active | Activity [15]: Active | Activity [16]: Active | Activity [17]: Active | Activity [18]: 12.5% | Activity [25]: Active | Activity [26]: Active | Activity [27]: Active | inhibition [19]: inactive | inhibition [20]: inactive | inhibition [21]: inactive | inhibition [22]: inactive | inhibition [23]: inactive | inhibition [24]: inactive | Activity [28]: Active | Activity [29]: Active
